In ChEMBL document CHEMBL4261538, “Synthesis and molecular docking studies of xanthone attached amino acids as potential antimicrobial and anti-inflammatory agents” (Medchemcomm, 2017):
In brackets after ≈: the same amount, converted by molar mass.

What was measured:
Bacillus subtilis [1] = test: Antibacterial activity against Bacillus subtilis at 25 ug/ml incubated for 24 hrs by agar well diffusion method; assay type: functional; settings: read-out: DIZ
Summary of the method: (§1)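 Bacteria grown in nutrient broth at 37 °C for 24 h, then subcultured at room temperature. Compounds dissolved in DMSO at 5 mg mL⁻¹ and 5–20 µL added to 6 mm wells, giving 25, 50, 75, 100 µg per well. Gentamicin was the positive control and DMSO the negative control. Plates held at 37 °C for 24 h, then inhibition zone diameter (mm) measured. Values are means of three determinations.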

Escherichia coli [2] = test: Antibacterial activity against Escherichia coli at 75 ug/ml incubated for 24 hrs by agar well diffusion method; assay type: functional; settings: read-out: DIZ; summary of the method: as §1
Erythrocyte = test: Anti-inflammatory activity in human RBC assessed as inhibition of hypotonic solution-induced hemolysis after 10 mins by spectrophotometric method; assay type: functional, cell-based
Summary of the method: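 Human blood (heparinized) washed with 0.9% saline, packed cells made into a 40% v/v stock in isotonic phosphate buffer (154 mM NaCl, 10 mM sodium phosphate, pH 7.4). Stock RBC mixed with hypotonic buffer (50 mM NaCl, 10 mM phosphate, pH 7.4) plus sample at 20–100 µg mL⁻¹.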

Klebsiella pneumoniae [3] = test: Antibacterial activity against Klebsiella pneumoniae at 50 ug/ml incubated for 24 hrs by agar well diffusion method; assay type: functional; settings: read-out: DIZ; summary of the method: as §1
Candida albicans [4] = test: Antifungal activity against Candida albicans at 100 ug/ml incubated for 48 hrs by agar well diffusion method; assay type: functional; settings: read-out: DIZ
Summary of the method: (§2)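 Compounds dissolved in DMSO at 5 mg mL⁻¹ and 5–20 µL added to 6 mm wells, giving 25, 50, 75, 100 µg per well. Bavistin was the positive control and DMSO the negative control. Plates incubated at 28 °C for 48 h, then inhibition zone diameter (mm) measured. Values are means of three determinations.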

Escherichia coli [5] = test: Antibacterial activity against Escherichia coli at 50 ug/ml incubated for 24 hrs by agar well diffusion method; assay type: functional; settings: read-out: DIZ; summary of the method: as §1
Fusarium oxysporum [6] = test: Antifungal activity against Fusarium oxysporum at 50 ug/ml incubated for 48 hrs by agar well diffusion method; assay type: functional; settings: read-out: DIZ; summary of the method: as §2
Escherichia coli [7] = test: Antibacterial activity against Escherichia coli at 100 ug/ml incubated for 24 hrs by agar well diffusion method; assay type: functional; settings: read-out: DIZ; summary of the method: as §1
Staphylococcus aureus [8] = test: Antibacterial activity against Staphylococcus aureus at 50 ug/ml incubated for 24 hrs by agar well diffusion method; assay type: functional; settings: read-out: DIZ; summary of the method: as §1
Aspergillus niger [9] = test: Antifungal activity against Aspergillus niger at 100 ug/ml incubated for 48 hrs by agar well diffusion method; assay type: functional; settings: read-out: DIZ; summary of the method: as §2
Candida albicans [10] = test: Antifungal activity against Candida albicans at 50 ug/ml incubated for 48 hrs by agar well diffusion method; assay type: functional; settings: read-out: DIZ; summary of the method: as §2
Aspergillus niger [11] = test: Antifungal activity against Aspergillus niger at 50 ug/ml incubated for 48 hrs by agar well diffusion method; assay type: functional; settings: read-out: DIZ; summary of the method: as §2
Fusarium oxysporum [12] = test: Antifungal activity against Fusarium oxysporum at 25 ug/ml incubated for 48 hrs by agar well diffusion method; assay type: functional; settings: read-out: DIZ; summary of the method: as §2
Klebsiella pneumoniae [13] = test: Antibacterial activity against Klebsiella pneumoniae at 75 ug/ml incubated for 24 hrs by agar well diffusion method; assay type: functional; settings: read-out: DIZ; summary of the method: as §1
Bacillus subtilis [14] = test: Antibacterial activity against Bacillus subtilis at 50 ug/ml incubated for 24 hrs by agar well diffusion method; assay type: functional; settings: read-out: DIZ; summary of the method: as §1
Bacillus subtilis [15] = test: Antibacterial activity against Bacillus subtilis at 75 ug/ml incubated for 24 hrs by agar well diffusion method; assay type: functional; settings: read-out: DIZ; summary of the method: as §1
Aspergillus niger [16] = test: Antifungal activity against Aspergillus niger at 75 ug/ml incubated for 48 hrs by agar well diffusion method; assay type: functional; settings: read-out: DIZ; summary of the method: as §2
Aspergillus niger [17] = test: Antifungal activity against Aspergillus niger at 25 ug/ml incubated for 48 hrs by agar well diffusion method; assay type: functional; settings: read-out: DIZ; summary of the method: as §2
Candida albicans [18] = test: Antifungal activity against Candida albicans at 25 ug/ml incubated for 48 hrs by agar well diffusion method; assay type: functional; settings: read-out: DIZ; summary of the method: as §2
Fusarium oxysporum [19] = test: Antifungal activity against Fusarium oxysporum at 100 ug/ml incubated for 48 hrs by agar well diffusion method; assay type: functional; settings: read-out: DIZ; summary of the method: as §2
Klebsiella pneumoniae [20] = test: Antibacterial activity against Klebsiella pneumoniae at 100 ug/ml incubated for 24 hrs by agar well diffusion method; assay type: functional; settings: read-out: DIZ; summary of the method: as §1
Bacillus subtilis [21] = test: Antibacterial activity against Bacillus subtilis at 100 ug/ml incubated for 24 hrs by agar well diffusion method; assay type: functional; settings: read-out: DIZ; summary of the method: as §1
Escherichia coli [22] = test: Antibacterial activity against Escherichia coli at 25 ug/ml incubated for 24 hrs by agar well diffusion method; assay type: functional; settings: read-out: DIZ; summary of the method: as §1
Klebsiella pneumoniae [23] = test: Antibacterial activity against Klebsiella pneumoniae at 25 ug/ml incubated for 24 hrs by agar well diffusion method; assay type: functional; settings: read-out: DIZ; summary of the method: as §1
Candida albicans [24] = test: Antifungal activity against Candida albicans at 75 ug/ml incubated for 48 hrs by agar well diffusion method; assay type: functional; settings: read-out: DIZ; summary of the method: as §2
Fusarium oxysporum [25] = test: Antifungal activity against Fusarium oxysporum at 75 ug/ml incubated for 48 hrs by agar well diffusion method; assay type: functional; settings: read-out: DIZ; summary of the method: as §2
Staphylococcus aureus [26] = test: Antibacterial activity against Staphylococcus aureus at 75 ug/ml incubated for 24 hrs by agar well diffusion method; assay type: functional; settings: read-out: DIZ; summary of the method: as §1
Staphylococcus aureus [27] = test: Antibacterial activity against Staphylococcus aureus at 100 ug/ml incubated for 24 hrs by agar well diffusion method; assay type: functional; settings: read-out: DIZ; summary of the method: as §1
Staphylococcus aureus [28] = test: Antibacterial activity against Staphylococcus aureus at 25 ug/ml incubated for 24 hrs by agar well diffusion method; assay type: functional; settings: read-out: DIZ; summary of the method: as §1

SMILES	zone of inhibition at 25 µg/mL (Bacillus subtilis [1]) [mm]	zone of inhibition at 75 µg/mL (Escherichia coli [2]) [mm]	IC50 (Erythrocyte) [mg/L]	zone of inhibition at 50 µg/mL (Klebsiella pneumoniae [3]) [mm]	zone of inhibition at 100 µg/mL (Candida albicans [4]) [mm]	zone of inhibition at 50 µg/mL (Escherichia coli [5]) [mm]	zone of inhibition at 50 µg/mL (Fusarium oxysporum [6]) [mm]	zone of inhibition at 100 µg/mL (Escherichia coli [7]) [mm]	zone of inhibition at 50 µg/mL (Staphylococcus aureus [8]) [mm]	zone of inhibition at 100 µg/mL (Aspergillus niger [9]) [mm]	zone of inhibition at 50 µg/mL (Candida albicans [10]) [mm]	zone of inhibition at 50 µg/mL (Aspergillus niger [11]) [mm]	zone of inhibition at 25 µg/mL (Fusarium oxysporum [12]) [mm]	zone of inhibition at 75 µg/mL (Klebsiella pneumoniae [13]) [mm]	zone of inhibition at 50 µg/mL (Bacillus subtilis [14]) [mm]	zone of inhibition at 75 µg/mL (Bacillus subtilis [15]) [mm]	zone of inhibition at 75 µg/mL (Aspergillus niger [16]) [mm]	zone of inhibition at 25 µg/mL (Aspergillus niger [17]) [mm]	zone of inhibition at 25 µg/mL (Candida albicans [18]) [mm]	zone of inhibition at 100 µg/mL (Fusarium oxysporum [19]) [mm]	other results
CC(C)[C@H](N)C(=O)Oc1ccc2c(=O)c3ccccc3oc2c1.Cl	10	19	82	12	19	15	15	23	17	21	11	12	10	21	15	20	17	9	8	21	zone of inhibition at 100 µg/mL (Klebsiella pneumoniae [20]): 27 mm; zone of inhibition at 100 µg/mL (Bacillus subtilis [21]): 24 mm; zone of inhibition at 25 µg/mL (Escherichia coli [22]): 11 mm; zone of inhibition at 25 µg/mL (Klebsiella pneumoniae [23]): 16 mm; zone of inhibition at 75 µg/mL (Candida albicans [24]): 16 mm; zone of inhibition at 75 µg/mL (Fusarium oxysporum [25]): 19 mm; zone of inhibition at 75 µg/mL (Staphylococcus aureus [26]): 21 mm; zone of inhibition at 100 µg/mL (Staphylococcus aureus [27]): 24 mm; zone of inhibition at 25 µg/mL (Staphylococcus aureus [28]): 14 mm
CC(C)(C)OC(=O)NCC(=O)Oc1ccc2c(=O)c3ccccc3oc2c1	6	16	66 (≈ 179 µM)	12	16	3	9	21	12	15	10	9	4	17	12	16	12	5	7	15	zone of inhibition at 100 µg/mL (Klebsiella pneumoniae [20]): 23 mm; zone of inhibition at 100 µg/mL (Bacillus subtilis [21]): 20 mm; zone of inhibition at 25 µg/mL (Escherichia coli [22]): 7 mm; zone of inhibition at 25 µg/mL (Klebsiella pneumoniae [23]): 16 mm; zone of inhibition at 75 µg/mL (Candida albicans [24]): 14 mm; zone of inhibition at 75 µg/mL (Fusarium oxysporum [25]): 13 mm; zone of inhibition at 75 µg/mL (Staphylococcus aureus [26]): 16 mm; zone of inhibition at 100 µg/mL (Staphylococcus aureus [27]): 22 mm; zone of inhibition at 25 µg/mL (Staphylococcus aureus [28]): 7 mm
Cl.N[C@@H](CS)C(=O)Oc1ccc2c(=O)c3ccccc3oc2c1	19	34	30	23	40	28	28	39	29	37	26	27	20	30	26	31	32	19	17	39	zone of inhibition at 100 µg/mL (Klebsiella pneumoniae [20]): 37 mm; zone of inhibition at 100 µg/mL (Bacillus subtilis [21]): 34 mm; zone of inhibition at 25 µg/mL (Escherichia coli [22]): 19 mm; zone of inhibition at 25 µg/mL (Klebsiella pneumoniae [23]): 15 mm; zone of inhibition at 75 µg/mL (Candida albicans [24]): 35 mm; zone of inhibition at 75 µg/mL (Fusarium oxysporum [25]): 33 mm; zone of inhibition at 75 µg/mL (Staphylococcus aureus [26]): 35 mm; zone of inhibition at 100 µg/mL (Staphylococcus aureus [27]): 39 mm; zone of inhibition at 25 µg/mL (Staphylococcus aureus [28]): 20 mm
Cl.NCC(=O)Oc1ccc2c(=O)c3ccccc3oc2c1	10	21	70	22	20	17	10	24	15	17	11	10	7	27	15	21	14	7	9	17	zone of inhibition at 100 µg/mL (Klebsiella pneumoniae [20]): 30 mm; zone of inhibition at 100 µg/mL (Bacillus subtilis [21]): 26 mm; zone of inhibition at 25 µg/mL (Escherichia coli [22]): 12 mm; zone of inhibition at 25 µg/mL (Klebsiella pneumoniae [23]): 17 mm; zone of inhibition at 75 µg/mL (Candida albicans [24]): 16 mm; zone of inhibition at 75 µg/mL (Fusarium oxysporum [25]): 14 mm; zone of inhibition at 75 µg/mL (Staphylococcus aureus [26]): 19 mm; zone of inhibition at 100 µg/mL (Staphylococcus aureus [27]): 23 mm; zone of inhibition at 25 µg/mL (Staphylococcus aureus [28]): 10 mm
CC(C)C[C@H](N)C(=O)Oc1ccc2c(=O)c3ccccc3oc2c1.Cl	13	20	70	16	21	14	13	24	12	22	15	14	9	22	19	24	19	10	10	19	zone of inhibition at 100 µg/mL (Klebsiella pneumoniae [20]): 26 mm; zone of inhibition at 100 µg/mL (Bacillus subtilis [21]): 29 mm; zone of inhibition at 25 µg/mL (Escherichia coli [22]): 8 mm; zone of inhibition at 25 µg/mL (Klebsiella pneumoniae [23]): 10 mm; zone of inhibition at 75 µg/mL (Candida albicans [24]): 19 mm; zone of inhibition at 75 µg/mL (Fusarium oxysporum [25]): 17 mm; zone of inhibition at 75 µg/mL (Staphylococcus aureus [26]): 15 mm; zone of inhibition at 100 µg/mL (Staphylococcus aureus [27]): 21 mm; zone of inhibition at 25 µg/mL (Staphylococcus aureus [28]): 9 mm
